Measured values published in ChEMBL document CHEMBL1145922, “1,2-benzisoxazole phosphorodiamidates as novel anticancer prodrugs requiring bioreductive activation” (J Med Chem, 2003).

Tests used:
Format in all cases: functional
[1] = species on record: Rattus norvegicus; test: Tested for formation of compound upon incubation of compound 15 for 30 minutes with rat liver cystolic fractions in oxic condition in the absence of cofactor
Summary of the method: (§1)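 Phenobarbital-induced rat liver S-9, microsomal or cytosolic fraction with 5 mM cofactor (NADPH, NADH, benzaldehyde or 2-hydroxypyrimidine) or none. Substrate 2.5 mM final, added from methanol/water 50:50. Hypoxic vials purged with nitrogen 15–20 min. 30 min at 37 °C, quenched with ice-cold methanol. Ketone metabolite by HPLC at 254 nm as percent of equimolar substrate.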

[2] = species on record: Rattus norvegicus; test: Percent inhibition of formation of compound upon incubation of 15 with phenobarbit-induced rat liver microsomal fraction in oxic condition in presence of SKF-525A at a concentration of 4 mM
Summary of the method: (§2)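 Phenobarbital-induced rat liver microsomes; inhibitors SKF-525A (in methanol) or pCMBA (in DMF) at 0–4 mM final. pCMBA preincubated 30 min before NADPH; SKF-525A incubated 15 min with microsomes and NADPH. Hypoxic samples nitrogen-purged. Substrate 2.5 mM added, 30 min at 37 °C. Ketone metabolite by HPLC at 254 nm as percent of substrate; % inhibition relative to no inhibitor. Mean of two experiments.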

[3] = species on record: Rattus norvegicus; test: Percent inhibition of formation of compound upon incubation of 15 with phenobarbit-induced rat liver microsomal fraction in hypoxic condition in presence of pCMBA at a concentration of 2 mM; summary of the method: as §2
[4] = species on record: Rattus norvegicus; test: Percent inhibition of formation of compound upon incubation of 15 with phenobarbit-induced rat liver microsomal fraction in oxic condition in presence of SKF-525A at a concentration of 2 mM; summary of the method: as §2
[5] = species on record: Rattus norvegicus; test: Percent formation of compound upon incubation of 15 with phenobarbit-induced rat liver microsomal fraction in hypoxic condition in presence of SKF-525A at a concentration of 2 mM; summary of the method: as §2
[6] = species on record: Rattus norvegicus; test: Percent formation of compound upon incubation of 15 with phenobarbit-induced rat liver microsomal fraction in hypoxic condition in presence of pCMBA at a concentration of 1 mM; summary of the method: as §2
[7] = species on record: Rattus norvegicus; test: Percent formation of compound upon incubation of 15 with phenobarbit-induced rat liver microsomal fraction in oxic condition in presence of pCMBA at a concentration of 1 mM; summary of the method: as §2
[8] = species on record: Rattus norvegicus; test: Tested for formation of compound upon incubation of compound 15 for 30 minutes with rat liver microsomal fractions in oxic condition in the absence of cofactor; summary of the method: as §1
[9] = species on record: Rattus norvegicus; test: Percent formation of compound upon incubation of 15 with phenobarbit-induced rat liver microsomal fraction in oxic condition in presence of pCMBA at a concentration of 0 mM; summary of the method: as §2
[10] = species on record: Rattus norvegicus; test: Percent formation of compound upon incubation of 15 with phenobarbit-induced rat liver microsomal fraction in hypoxic condition in presence of pCMBA at a concentration of 2 mM; summary of the method: as §2
[11] = species on record: Rattus norvegicus; test: Percent formation of compound upon incubation of 15 with phenobarbit-induced rat liver microsomal fraction in oxic condition in presence of pCMBA at a concentration of 2 mM; summary of the method: as §2
[12] = species on record: Rattus norvegicus; test: Percent inhibition of formation of compound upon incubation of 15 with phenobarbit-induced rat liver microsomal fraction in oxic condition in presence of SKF-525A at a concentration of 1 mM; summary of the method: as §2
[13] = species on record: Rattus norvegicus; test: Percent formation of compound upon incubation of 15 with phenobarbit-induced rat liver microsomal fraction in oxic condition in presence of SKF-525A at a concentration of 2 mM; summary of the method: as §2
[14] = species on record: Rattus norvegicus; test: Tested for formation of compound upon incubation of compound 15 for 30 minutes with uninduced rat liver S-9 fractions in oxic condition in the presence of NADPH
Summary of the method: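 Uninduced rat liver S-9 (22.5 mg/mL protein, 2 mL) with 5 mM NADPH or no cofactor, substrate 2.5 mM final; hypoxic samples nitrogen-purged 15–20 min in septum-sealed vials, else aerobic; 30 min at 37 °C. Methanol quench, centrifugation, C-18 HPLC with UV 254 nm; metabolite as percent of equimolar substrate. NADPH runs three experiments, no-cofactor runs two.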

[15] = species on record: Rattus norvegicus; test: Percent formation of compound upon incubation of 15 for 60 minutes with rat P450 reductase microsomes in oxic condition in presence of NADPAH
Summary of the method: (§3)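 Human or rat P450 reductase microsomes at 1 mg/mL protein, substrate 0.25 mM and cofactor 0.5 mM; pCMBA 2 mM where stated. Anaerobic samples purged with nitrogen 15–20 min in septum-sealed vials. 60 min at 37 °C, stopped with ice-cold methanol. Ketone metabolite quantified by HPLC (C-18, methanol/water 50:50, UV 254 nm) as percent of equimolar substrate. Mean of two experiments.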

[16] = species on record: Rattus norvegicus; test: Percent inhibition of formation of compound upon incubation of 15 with phenobarbit-induced rat liver microsomal fraction in hypoxic condition in presence of SKF-525A at a concentration of 4 mM; summary of the method: as §2
[17] = species on record: Rattus norvegicus; test: Percent inhibition of formation of compound upon incubation of 15 with phenobarbit-induced rat liver microsomal fraction in oxic condition in presence of SKF-525A at a concentration of 0 mM; summary of the method: as §2
[18] = species on record: Rattus norvegicus; test: Tested for formation of compound upon incubation of compound 15 for 30 minutes with rat liver microsomal fractions in hypoxic condition in the absence of cofactor; summary of the method: as §1
[19] = species on record: Rattus norvegicus; test: Percent inhibition of formation of compound upon incubation of 15 with phenobarbit-induced rat liver microsomal fraction in oxic condition in presence of pCMBA at a concentration of 0 mM; summary of the method: as §2
[20] = species on record: Rattus norvegicus; test: Percent inhibition of formation of compound upon incubation of 15 with phenobarbit-induced rat liver microsomal fraction in hypoxic condition in presence of pCMBA at a concentration of 1 mM; summary of the method: as §2
[21] = species on record: Rattus norvegicus; test: Percent formation of compound upon incubation of 15 with phenobarbit-induced rat liver microsomal fraction in oxic condition in presence of SKF-525A at a concentration of 1 mM; summary of the method: as §2
[22] = species on record: Homo sapiens; test: Percent formation of compound upon incubation of 15 for 60 minutes with human P450 reductase microsomes in hypoxic condition in presence of NADPH; summary of the method: as §3
[23] = species on record: Rattus norvegicus; test: Tested for formation of compound upon incubation of compound 15 for 30 minutes with rat liver subcellular fractions in hypoxic condition in the presence of NADPH; summary of the method: as §1
[24] = species on record: Rattus norvegicus; test: Tested for formation of compound upon incubation of compound 15 for 30 minutes with rat liver subcellular fractions in oxic condition in the presence of benzaldehyde
Summary of the method: (§4)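 Phenobarbital-induced rat liver S-9 fraction (2 mL) with 5 mM cofactor (NADPH, NADH, benzaldehyde or 2-hydroxypyrimidine), substrate 2.5 mM final, added in methanol/water 50:50; aerobic, 30 min at 37 °C. Quenched with ice-cold methanol, proteins spun down, supernatant analysed by reverse-phase C-18 HPLC, UV 254 nm; ketone metabolite given as percent of equimolar substrate; three experiments.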

[25] = species on record: Rattus norvegicus; test: Percent inhibition of formation of compound upon incubation of 15 with phenobarbit-induced rat liver microsomal fraction in hypoxic condition in presence of SKF-525A at a concentration of 2 mM; summary of the method: as §2
[26] = species on record: Rattus norvegicus; test: Tested for formation of compound upon incubation of compound 15 for 30 minutes with rat liver subcellular fractions in hypoxic condition in the presence of 2-hydroxypyrimidine; summary of the method: as §1
[27] = species on record: Rattus norvegicus; test: Percent inhibition of formation of compound upon incubation of 15 with phenobarbit-induced rat liver microsomal fraction in hypoxic condition in presence of SKF-525A at a concentration of 1 mM; summary of the method: as §2
[28] = species on record: Rattus norvegicus; test: Tested for formation of compound upon incubation of compound 15 for 30 minutes with rat liver subcellular fractions in oxic condition in the presence of NADH; summary of the method: as §4

Compound: CCC(=O)c1ccccc1O
- Formation [1]: 0.4%
- inhibition [2]: 40%
- inhibition [3]: 99%
- inhibition [4]: 14%
- Formation [5]: 50.3%
- Formation [6]: 0.7%
- Formation [7]: 0.5%
- Formation [8]: 0.6%
- Formation [9]: 68.8%
- Formation [10]: 1.2%
- Formation [11]: 0.5%
- inhibition [12]: 18%
- Formation [13]: 38.5%
- Formation [14]: 9.1%
- Formation [15]: 1.5%
- inhibition [16]: 36%
- inhibition [17]: 0%
- Formation [18]: 0.4%
- inhibition [19]: 0%
- inhibition [20]: 99%
- Formation [21]: 36.9%
- Formation [22]: 1.7%
- Formation [23]: 88.5%
- Formation [24]: 0.7%
- inhibition [25]: 29%
- Formation [26]: 0.5%
- inhibition [27]: 23%
- Formation [28]: 14.8%
